# Measurements taken from ChEMBL document CHEMBL1139597, “Evaluation of 3-substituted arginine analogs as selective inhibitors of human nitric oxide synthase isozymes” (Bioorg Med Chem Lett, 2005).
# How the values were obtained:
# Nitric oxide synthase 3 = target: T1, Nitric oxide synthase 3 (Homo sapiens, UniProt P29474); assay: Inhibitory concentration against human endothelial nitric oxide synthase expressed in Sf-9 cells
# T1 sequence (P29474 whole entry): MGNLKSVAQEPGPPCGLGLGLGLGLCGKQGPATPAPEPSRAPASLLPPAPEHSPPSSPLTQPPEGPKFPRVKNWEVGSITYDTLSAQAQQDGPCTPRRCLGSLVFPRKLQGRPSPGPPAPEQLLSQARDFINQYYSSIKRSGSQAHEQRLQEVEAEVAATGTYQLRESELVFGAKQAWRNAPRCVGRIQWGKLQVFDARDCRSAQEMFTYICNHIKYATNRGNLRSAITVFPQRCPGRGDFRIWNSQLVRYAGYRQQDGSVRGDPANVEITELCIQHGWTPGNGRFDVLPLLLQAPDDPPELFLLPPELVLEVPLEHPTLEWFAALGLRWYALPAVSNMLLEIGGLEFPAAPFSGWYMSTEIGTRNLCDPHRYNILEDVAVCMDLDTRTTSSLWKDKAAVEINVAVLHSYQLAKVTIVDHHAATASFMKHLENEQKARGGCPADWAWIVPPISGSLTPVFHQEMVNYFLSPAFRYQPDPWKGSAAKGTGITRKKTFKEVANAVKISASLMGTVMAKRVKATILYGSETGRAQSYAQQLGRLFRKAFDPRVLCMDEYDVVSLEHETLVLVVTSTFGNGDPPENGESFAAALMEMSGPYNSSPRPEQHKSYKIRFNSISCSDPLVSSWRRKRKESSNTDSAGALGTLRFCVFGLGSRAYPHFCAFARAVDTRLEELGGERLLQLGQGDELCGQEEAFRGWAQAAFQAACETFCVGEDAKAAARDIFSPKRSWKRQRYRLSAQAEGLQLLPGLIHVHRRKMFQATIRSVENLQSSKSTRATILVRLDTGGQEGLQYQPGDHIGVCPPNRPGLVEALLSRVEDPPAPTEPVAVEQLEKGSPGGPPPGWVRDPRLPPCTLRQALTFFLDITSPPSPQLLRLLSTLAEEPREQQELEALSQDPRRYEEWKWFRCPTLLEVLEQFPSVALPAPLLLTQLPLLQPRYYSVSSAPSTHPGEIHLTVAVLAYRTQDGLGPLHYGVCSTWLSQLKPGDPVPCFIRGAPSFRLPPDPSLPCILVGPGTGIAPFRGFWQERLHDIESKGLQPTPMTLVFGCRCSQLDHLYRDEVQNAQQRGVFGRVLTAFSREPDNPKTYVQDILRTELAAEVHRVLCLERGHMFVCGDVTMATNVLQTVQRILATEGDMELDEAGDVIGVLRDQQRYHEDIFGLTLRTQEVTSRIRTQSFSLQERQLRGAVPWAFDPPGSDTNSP
# How it was run: (§1)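 Recombinant human NOS isozyme produced in Sf-9 insect cells. Enzyme activity was followed as conversion of [¹⁴C]-L-Arg to [¹⁴C]-L-Cit, and IC50 was calculated from the concentration dependence of inhibition. Inhibitors were tested up to 1 mM.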
# Nitric oxide synthase 1 = Nitric oxide synthase 1 (Homo sapiens, UniProt P29475); assay: Inhibitory concentration against human neuronal nitric oxide synthase expressed in Sf-9 cells; how it was run: as §1
# [1] = target: Nitric oxide synthase, inducible (Homo sapiens, UniProt P35228); assay: Inhibitory concentration against human inducible nitric oxide synthase expressed in Sf-9 cells; how it was run: as §1
# Chain of Nitric oxide synthase, inducible (P35228 whole entry): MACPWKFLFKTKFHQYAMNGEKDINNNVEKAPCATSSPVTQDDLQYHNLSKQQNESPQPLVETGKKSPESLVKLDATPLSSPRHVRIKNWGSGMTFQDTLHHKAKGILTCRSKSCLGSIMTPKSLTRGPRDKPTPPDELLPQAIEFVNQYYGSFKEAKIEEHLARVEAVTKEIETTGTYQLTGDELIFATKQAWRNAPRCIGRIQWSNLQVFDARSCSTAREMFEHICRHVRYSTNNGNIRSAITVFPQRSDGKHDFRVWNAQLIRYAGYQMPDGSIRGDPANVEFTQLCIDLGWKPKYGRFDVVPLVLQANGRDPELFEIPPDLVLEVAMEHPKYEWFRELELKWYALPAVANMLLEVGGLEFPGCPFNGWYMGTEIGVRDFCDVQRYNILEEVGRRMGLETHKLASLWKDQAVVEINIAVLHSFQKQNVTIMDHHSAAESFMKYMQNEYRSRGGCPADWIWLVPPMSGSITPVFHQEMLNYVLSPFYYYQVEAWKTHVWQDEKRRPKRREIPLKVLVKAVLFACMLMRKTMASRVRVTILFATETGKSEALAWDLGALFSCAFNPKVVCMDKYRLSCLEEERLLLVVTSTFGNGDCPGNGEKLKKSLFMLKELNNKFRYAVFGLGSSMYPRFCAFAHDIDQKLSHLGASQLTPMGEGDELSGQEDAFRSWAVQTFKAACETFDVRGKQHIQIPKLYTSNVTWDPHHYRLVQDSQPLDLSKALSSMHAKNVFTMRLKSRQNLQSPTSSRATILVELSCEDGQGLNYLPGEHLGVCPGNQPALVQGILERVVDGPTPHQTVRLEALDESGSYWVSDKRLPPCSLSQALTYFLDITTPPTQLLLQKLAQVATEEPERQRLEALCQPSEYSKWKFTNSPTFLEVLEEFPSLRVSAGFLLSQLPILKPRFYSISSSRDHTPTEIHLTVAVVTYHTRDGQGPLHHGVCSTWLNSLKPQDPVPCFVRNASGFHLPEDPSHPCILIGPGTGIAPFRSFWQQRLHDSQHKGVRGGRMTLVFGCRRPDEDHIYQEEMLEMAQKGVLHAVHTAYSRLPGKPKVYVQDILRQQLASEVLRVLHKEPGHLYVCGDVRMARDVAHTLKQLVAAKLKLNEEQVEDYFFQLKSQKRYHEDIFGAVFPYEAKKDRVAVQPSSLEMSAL
# Chain of Nitric oxide synthase 1 (P29475 whole entry): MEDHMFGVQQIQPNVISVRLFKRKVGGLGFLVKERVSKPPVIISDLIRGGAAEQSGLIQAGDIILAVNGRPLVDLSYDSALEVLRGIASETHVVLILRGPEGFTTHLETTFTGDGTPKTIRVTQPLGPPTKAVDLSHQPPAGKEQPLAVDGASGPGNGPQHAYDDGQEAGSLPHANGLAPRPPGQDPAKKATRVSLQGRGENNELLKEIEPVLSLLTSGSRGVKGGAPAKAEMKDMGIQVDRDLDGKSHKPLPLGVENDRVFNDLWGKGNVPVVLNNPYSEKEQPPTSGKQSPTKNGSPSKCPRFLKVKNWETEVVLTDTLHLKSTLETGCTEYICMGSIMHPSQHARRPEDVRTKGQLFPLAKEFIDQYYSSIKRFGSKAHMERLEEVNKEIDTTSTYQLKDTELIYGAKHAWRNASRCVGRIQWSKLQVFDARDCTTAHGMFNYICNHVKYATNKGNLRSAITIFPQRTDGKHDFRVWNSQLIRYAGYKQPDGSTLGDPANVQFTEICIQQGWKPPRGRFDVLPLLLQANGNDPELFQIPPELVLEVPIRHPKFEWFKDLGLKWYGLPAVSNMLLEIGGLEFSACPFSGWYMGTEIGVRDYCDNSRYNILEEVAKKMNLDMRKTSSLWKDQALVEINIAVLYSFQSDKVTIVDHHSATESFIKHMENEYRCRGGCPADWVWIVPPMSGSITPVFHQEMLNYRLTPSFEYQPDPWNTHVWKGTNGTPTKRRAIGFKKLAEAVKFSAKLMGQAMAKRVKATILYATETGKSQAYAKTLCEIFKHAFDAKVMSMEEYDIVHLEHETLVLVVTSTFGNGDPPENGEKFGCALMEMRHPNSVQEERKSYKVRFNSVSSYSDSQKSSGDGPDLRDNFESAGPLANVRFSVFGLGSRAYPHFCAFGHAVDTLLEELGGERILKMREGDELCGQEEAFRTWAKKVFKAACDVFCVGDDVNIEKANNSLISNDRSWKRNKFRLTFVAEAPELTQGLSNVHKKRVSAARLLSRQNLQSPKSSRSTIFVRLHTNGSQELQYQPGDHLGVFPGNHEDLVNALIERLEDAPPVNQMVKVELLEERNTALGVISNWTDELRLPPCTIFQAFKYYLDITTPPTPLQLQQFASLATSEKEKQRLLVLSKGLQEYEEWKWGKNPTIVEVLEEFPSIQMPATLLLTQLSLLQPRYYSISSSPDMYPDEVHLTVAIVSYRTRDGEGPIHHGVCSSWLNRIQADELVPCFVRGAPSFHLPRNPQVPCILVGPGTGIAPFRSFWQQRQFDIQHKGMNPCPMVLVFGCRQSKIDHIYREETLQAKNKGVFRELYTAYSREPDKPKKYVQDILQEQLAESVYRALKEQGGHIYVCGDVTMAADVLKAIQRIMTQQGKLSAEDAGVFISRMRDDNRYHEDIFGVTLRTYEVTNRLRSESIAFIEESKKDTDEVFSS
IC50 (Nitric oxide synthase 3) [mM],IC50 (Nitric oxide synthase 1) [µM],IC50 [1] [µM],Structure (SMILES)
> 1,36,3.9,CSC(=N)NCCC[C@H](N)C(=O)N[C@@H](Cc1ccccc1)C(=O)O
> 1,500,370,CCC[C@@H](CCN=C(N)SC)[C@H](N)C(=O)O
> 1,> 1000,> 1000,CC(=N)NCC[C@@H](C)[C@H](N)C(=O)O
0.006,,4,CC(=N)NCCC[C@H](N)C(=O)O [L-NIO]
